Data reported in ChEMBL document CHEMBL5104202, “Structure-Uptake Relationship Studies of Oxazolidinones in Gram-Negative ESKAPE Pathogens” (J Med Chem, 2022).
Values after ≈ are worked out from the molar mass of the structure shown.

How the values were obtained:
Acinetobacter baumannii [1] = test: Antibacterial activity against multidrug resistant Acinetobacter baumannii AYE assessed as inhibition of bacterial growth incubated for 24 hrs in MHI medium by twofold serial dilution method; format: functional
Escherichia coli [2] = test: Antibacterial activity against efflux pump lacking/recombinant OM pore producing Escherichia coli assessed as inhibition of bacterial growth; format: functional, organism-based
Escherichia coli [3] = test: Antibacterial activity against wild type Escherichia coli assessed as inhibition of bacterial growth; format: functional, organism-based
Acinetobacter baumannii [4] = test: Antibacterial activity against recombinant OM pore producing Acinetobacter baumannii assessed as inhibition of bacterial growth; format: functional, organism-based
Klebsiella pneumoniae [5] = test: Antibacterial activity against multidrug resistant Klebsiella pneumoniae ATCC43816 assessed as inhibition of bacterial growth incubated for 24 hrs in MHI medium by twofold serial dilution method; settings: ATCC43816, 24 h
Escherichia coli [6] = test: Antibacterial activity against Escherichia coli SQ110 DTC incubated for 24 hrs by twofold serial dilution method; format: functional
How it was run: (§1)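 MICs by twofold serial dilution in 96-well plates from 10 mM DMSO stocks. Cultures grown in the indicated media; for E. coli, A. baumannii and P. aeruginosa, inducers were 0.1% arabinose, 1% arabinose and 0.1 mM IPTG respectively.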

Pseudomonas aeruginosa [7] = test: Antibacterial activity against efflux pump lacking Pseudomonas aeruginosa assessed as inhibition of bacterial growth; format: functional, organism-based
Pseudomonas aeruginosa [8] = test: Antibacterial activity against multidrug resistant Pseudomonas aeruginosa BAA 2108 assessed as inhibition of bacterial growth incubated for 24 hrs in MHI medium by twofold serial dilution method; format: functional
Acinetobacter baumannii [9] = test: Antibacterial activity against efflux pump lacking/recombinant OM pore producing Acinetobacter baumannii assessed as inhibition of bacterial growth; format: functional, organism-based
Escherichia coli [10] = test: Antibacterial activity against Escherichia coli SQ110 DTC G2032A incubated for 24 hrs by twofold serial dilution method; format: functional
How it was run: (§2)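 E. coli SQDTC (TolC-deficient, single rRNA operon) carrying LZD-resistant 23S rRNA substitutions. Compounds come from 10 mM DMSO stocks and are twofold serially diluted in 96-well plates.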

Klebsiella aerogenes = test: Antibacterial activity against multidrug resistant Klebsiella aerogenes ATCC13048 assessed as inhibition of bacterial growth incubated for 24 hrs in M9-MOPS medium by twofold serial dilution method; format: functional
Pseudomonas aeruginosa [11] = test: Antibacterial activity against efflux pump lacking/recombinant OM pore producing Pseudomonas aeruginosa assessed as inhibition of bacterial growth; format: functional, organism-based
Acinetobacter baumannii [12] = test: Antibacterial activity against efflux pump lacking Acinetobacter baumannii assessed as inhibition of bacterial growth; format: functional, organism-based
Pseudomonas aeruginosa [13] = test: Antibacterial activity against efflux pump lacking/recombinant OM pore producing Pseudomonas aeruginosa incubated for 24 hrs by twofold serial dilution method; format: functional; how it was run: as §1
Acinetobacter baumannii [14] = test: Antibacterial activity against multidrug resistant Acinetobacter baumannii Ab5075 assessed as inhibition of bacterial growth incubated for 24 hrs in M9-MOPS medium by twofold serial dilution method; format: functional
Escherichia coli [15] = test: Antibacterial activity against Escherichia coli SQ110 DTC C2610A incubated for 24 hrs by twofold serial dilution method; format: functional; how it was run: as §2
Acinetobacter baumannii [16] = test: Antibacterial activity against wild type Acinetobacter baumannii assessed as inhibition of bacterial growth; format: functional, organism-based
Escherichia coli [17] = test: Antibacterial activity against Escherichia coli SQ110 incubated for 24 hrs by twofold serial dilution method; format: functional; how it was run: as §1
Pseudomonas aeruginosa [18] = test: Antibacterial activity against recombinant OM pore producing Pseudomonas aeruginosa assessed as inhibition of bacterial growth; format: functional, organism-based
Klebsiella pneumoniae [19] = test: Antibacterial activity against multidrug resistant Klebsiella pneumoniae ATCC43816 assessed as inhibition of bacterial growth incubated for 24 hrs in MHI medium by twofold serial dilution method; format: functional
Pseudomonas aeruginosa [20] = test: Antibacterial activity against multidrug resistant Pseudomonas aeruginosa BAA 2109 assessed as inhibition of bacterial growth incubated for 24 hrs in MHI medium by twofold serial dilution method; format: functional
Escherichia coli [21] = test: Antibacterial activity against efflux pump lacking/recombinant OM pore producing Escherichia coli incubated for 24 hrs by twofold serial dilution method; format: functional
How it was run: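 E. coli efflux-knockout/hyperporinated strain grown in M9 medium with 50 mM MOPS (pH 7.2) and 0.2% xylose. OM pore induced with 0.1% arabinose. Compounds come from 10 mM DMSO stocks and are twofold serially diluted in 96-well plates.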

Pseudomonas aeruginosa [22] = test: Selectivity ratio of IC50 for efflux pump lacking Pseudomonas aeruginosa to IC50 for efflux pump lacking/OM pore producing Pseudomonas aeruginosa; format: functional
How it was run: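 OM impact ratio (E/PE) is the M9-MOPS growth IC50 in the efflux-lacking strain divided by that in the efflux-lacking/pore-producing strain.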

Escherichia coli [23] = test: Antibacterial activity against efflux pump lacking Escherichia coli assessed as inhibition of bacterial growth; format: functional, organism-based
Klebsiella pneumoniae [24] = test: Antibacterial activity against multidrug resistant Klebsiella pneumoniae ATCC13883 assessed as inhibition of bacterial growth incubated for 24 hrs in M9-MOPS medium by twofold serial dilution method; format: functional
Staphylococcus aureus = test: Antibacterial activity against Staphylococcus aureus ATCC 25923 incubated for 24 hrs by twofold serial dilution method; format: functional; how it was run: as §1
Klebsiella pneumoniae [25] = test: Antibacterial activity against multidrug resistant Klebsiella pneumoniae ATCC13883 assessed as inhibition of bacterial growth incubated for 24 hrs in MHI medium by twofold serial dilution method; format: functional
Acinetobacter baumannii [26] = test: Antibacterial activity against efflux pump lacking/recombinant OM pore producing Acinetobacter baumannii incubated for 24 hrs by twofold serial dilution method; format: functional; how it was run: as §1
Pseudomonas aeruginosa [27] = test: Selectivity ratio of IC50 for OM pore producing Pseudomonas aeruginosa to IC50 for efflux pump lacking/OM pore producing Pseudomonas aeruginosa; format: functional
How it was run: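 Efflux impact ratio (P/PE) is the M9-MOPS growth IC50 in the pore-producing strain divided by that in the efflux-lacking/pore-producing strain.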

Escherichia coli [28] = test: Antibacterial activity against recombinant OM pore producing Escherichia coli assessed as inhibition of bacterial growth; format: functional, organism-based
Acinetobacter baumannii [29] = test: Antibacterial activity against multidrug resistant Acinetobacter baumannii AYE assessed as inhibition of bacterial growth incubated for 24 hrs in M9-MOPS medium by twofold serial dilution method; format: functional
Pseudomonas aeruginosa [30] = test: Antibacterial activity against multidrug resistant Pseudomonas aeruginosa BAA 2108 assessed as inhibition of bacterial growth incubated for 24 hrs in M9-MOPS medium by twofold serial dilution method; format: functional
Acinetobacter baumannii [31] = test: Antibacterial activity against multidrug resistant Acinetobacter baumannii Ab5075 assessed as inhibition of bacterial growth incubated for 24 hrs in MHI medium by twofold serial dilution method; format: functional
Klebsiella pneumoniae [32] = test: Antibacterial activity against multidrug resistant Klebsiella pneumoniae ATCC43816 assessed as inhibition of bacterial growth incubated for 24 hrs in M9-MOPS medium by twofold serial dilution method; format: functional
Pseudomonas aeruginosa [33] = test: Antibacterial activity against multidrug resistant Pseudomonas aeruginosa BAA 2109 assessed as inhibition of bacterial growth incubated for 24 hrs in […] medium by twofold serial dilution method; format: functional
Pseudomonas aeruginosa [34] = test: Antibacterial activity against wild type Pseudomonas aeruginosa assessed as inhibition of bacterial growth; format: functional, organism-based

## CC(=O)NC[C@H]1CN(c2ccc(N3CCOCC3)c(F)c2)C(=O)O1 [LINEZOLID]
Acinetobacter baumannii [1]
  MIC: > 200 µM
Escherichia coli [2]
  IC50: 9.3 µM
Escherichia coli [3]
  IC50: > 100 µM
Acinetobacter baumannii [4]
  IC50: 9.2 µM
Klebsiella pneumoniae [5]
  MIC: > 200 µM
Escherichia coli [6]
  MIC: 25 µM (≈ 8.43 µg/mL)
Pseudomonas aeruginosa [7]
  IC50: 24.7 µM
Pseudomonas aeruginosa [8]
  MIC: > 200 µM
Acinetobacter baumannii [9]
  IC50: 4 µM
Escherichia coli [10]
  MIC: > 100 µM
Klebsiella aerogenes
  MIC: > 200 µM
Pseudomonas aeruginosa [11]
  IC50: 1.7 µM
Acinetobacter baumannii [12]
  IC50: 4.9 µM
Pseudomonas aeruginosa [13]
  MIC: 12.5 µM
Acinetobacter baumannii [14]
  MIC: ≥ 200 µM
Escherichia coli [15]
  MIC: 50 µM (≈ 16.9 µg/mL)
Acinetobacter baumannii [16]
  IC50: 33.4 µM
Escherichia coli [17]
  MIC: > 100 µM
Pseudomonas aeruginosa [18]
  IC50: 19.8 µM
Klebsiella pneumoniae [19]
  MIC: > 200 µM
Pseudomonas aeruginosa [20]
  MIC: > 200 µM
Escherichia coli [21]
  MIC: 25 µM
Pseudomonas aeruginosa [22]
  Ratio IC50: 15
Escherichia coli [23]
  IC50: 8.7 µM
Klebsiella pneumoniae [24]
  MIC: ≥ 200 µM
Staphylococcus aureus
  MIC: 6.25 µM (≈ 2.11 µg/mL)
Klebsiella pneumoniae [25]
  MIC: > 200 µM
Acinetobacter baumannii [26]
  MIC: 25 µM
Pseudomonas aeruginosa [27]
  Ratio IC50: 12
Escherichia coli [28]
  IC50: 18 µM
Acinetobacter baumannii [29]
  MIC: 200 µM (≈ 67.5 µg/mL)
Pseudomonas aeruginosa [30]
  MIC: > 200 µM
Acinetobacter baumannii [31]
  MIC: > 200 µM
Klebsiella pneumoniae [32]
  MIC: > 200 µM
Pseudomonas aeruginosa [33]
  MIC: > 200 µM
Pseudomonas aeruginosa [34]
  IC50: > 100 µM
